Experimental data of several laboratories.
Protocols differ between the studies behind these lines.

Compound	cell line	assay	setting	measurement	value
FC(F)(F)[Se]CCOc1cccc(Oc2ccccc2)c1	Vero	cell growth or viability	72 h	CC50	> 20 µM
C=C(F)C(=O)N1CCN(c2nc(OC[C@@H]3CCCN3C)nc3c2CCN(c2cccc4cccc(Cl)c24)C3)C[C@@H]1CC#N	NCI-H1437	cell growth or viability, resazurin	72 h	GI50	3.68 µM
CCn1cc(-c2cccc(C(F)(F)F)c2)c2sc(C(=N)NC3CCS(=O)(=O)CC3)cc2c1=O	HL-60	cell growth or viability	7 days	EC50	433 nM
C=CC(=O)N1CCN(c2nc(=O)n(-c3c(C)ccnc3C(C)C)c3nc(-c4c(O)cccc4F)c(F)cc23)[C@@H](C)C1	NCI-H1437	cell growth or viability, resazurin	72 h	GI50	> 10 µM
N[C@@H]1CCCN(c2c(/C=C3\SC(=O)NC3=O)cccc2-c2ccccc2)C1	U-266	cell growth or viability, thymidine uptake		GI50	4.27 µM
C=CCn1c(-c2ccc(Cl)cc2)nc2ccc(C)cc21	human Rhabdomyosarcoma cell	cell growth or viability, MTT		IC50	48.8 µM
C/C(=N\O)c1ccc(-c2ccc(O)c(C)c2)c(Cl)c1O	NCI-H1299	cell growth or viability, MTT	30 µM, 48 h	viability	62%
Fc1ccc(-c2nc3ccccc3[nH]2)cc1	human Rhabdomyosarcoma cell	cell growth or viability, MTT	48 h	IC50	> 100 µM
CCC[C@@H]1CNC(=O)C(=O)N1C[C@@H]1CCCN1C[C@H](Cc1ccc(O)cc1)N1C[C@@H](Cc2ccc(O)cc2)N(CC(CC)c2ccccc2)C(=O)C1=O (some centres unmarked)	CHO-K1	cell growth or viability, ATP luminescence	100 µM	inhibition	0%
O=C1CCC(N2C(=O)c3ccc(NS(=O)(=O)c4ccccc4OC(F)(F)F)cc3C2=O)C(=O)N1 (centres unmarked)	MHHCALL4	cell growth or viability, ATP luminescence		EC50	0.0425 nM
Cc1cc(Nc2ncc(Cl)c(Nc3ccccc3S(=O)(=O)C(C)C)n2)c(OC(C)C)cc1C1CCNCC1	NCI-H3122	cell growth or viability, MTT	0.0032 µg/mL, 72 h	inhibition	10.3%
Cc1cc(Nc2ccc(C(=O)N/N=C/C3CCCCC3)cc2)c2cccc(O)c2n1	SMMC-7721	cell growth or viability, MTT	20 µM	inhibition	26.3%
C=CC(=O)N1CCC[C@@H](n2nc(-c3ccc(Oc4ccccc4)cc3)c3c(N)ncnc32)C1	BCWM1	cell growth or viability	48 h	GI50	0.57 µM
O=C(Cn1ccnc1[N+](=O)[O-])NCc1ccccc1	Vero	cell growth or viability	72 h	CC50	> 10 µM
Cn1nnc2c(C(N)=O)ncn2c1=O	MKN-45	cell growth or viability		EC50	491000 nM
Cc1cc(Nc2ccc(C(=O)N/N=C/c3cc4ccccc4[nH]3)cc2)c2cccc(O)c2n1	SMMC-7721	cell growth or viability, MTT	20 µM	inhibition	54.3%

Compound	cell line	assay	setting	measurement	value
CC(=O)c1c(C)c2cnc(Nc3ccc(N4CCNCC4)cn3)nc2n(C2CCCC2)c1=O	HCC70	cell growth or viability, resazurin		GI50	> 5 µM
Cc1cc(Nc2ccc(C(=O)N/N=C/c3ccnc(Cl)c3)cc2)c2cccc(O)c2n1	SMMC-7721	cell growth or viability, MTT	20 µM	inhibition	19.8%
N#C[Se]CCOc1ccccc1Oc1ccccc1	Vero	cell growth or viability	72 h	CC50	> 20 µM
COc1ccc(-c2ccc(/C(C)=N/O)c(O)c2Cl)cc1	NCI-H1299	cell growth or viability, MTT	30 µM, 48 h	viability	73%
Cc1cc(Nc2ccc(C(=O)N/N=C/c3ccccc3)cc2)c2cccc(O)c2n1	SMMC-7721	cell growth or viability, MTT	20 µM	inhibition	28.5%
CC(=O)c1cccc(N=Nc2c(C(=O)O)cc(O)c(O)c2O)c1	RAW264.7	TNF-α release, inhibitor, ELISA	10 µM, LPS-stimulated	inhibition	48%
Cc1cc(Nc2ccc(C(=O)N/N=C/c3ccc[nH]3)cc2)c2cccc(O)c2n1	SMMC-7721	cell growth or viability, MTT	20 µM	inhibition	16.1%
COc1ccc(-c2ccc(/C(C)=N/O)c(O)c2Cl)cc1Cl	NCI-H1299	cell growth or viability, MTT	30 µM, 48 h	viability	65%
Cc1cc(Nc2ccc(C(=O)N/N=C/c3ccncc3)cc2)c2cccc(O)c2n1	SMMC-7721	cell growth or viability, MTT	20 µM	inhibition	17.1%
COc1cccc(-c2nc3ccccc3[nH]2)c1	human Rhabdomyosarcoma cell	cell growth or viability, MTT	48 h	IC50	79 µM
C[C@@H](Oc1cc(-c2cnn(C3CCNCC3)c2)cnc1N)c1c(Cl)ccc(F)c1Cl	NCI-H3122	cell growth or viability, MTT	0.008 µg/mL, 72 h	inhibition	18.1%
Cc1cc(Nc2ccc(C(=O)N/N=C/c3cccc(Oc4ccccc4)c3)cc2)c2cccc(O)c2n1	SMMC-7721	cell growth or viability, MTT	20 µM	inhibition	37.6%
C/C(=N\O)c1ccc(-c2ccc(C#N)cc2)c(Cl)c1O	NCI-H1299	cell growth or viability, MTT	30 µM, 48 h	viability	75%
Cc1ccc2nc(-c3ccc(Cl)c(Cl)c3)[nH]c2c1	human Rhabdomyosarcoma cell	cell growth or viability, MTT	48 h	IC50	14.4 µM
C/C(=N\O)c1ccc(-c2ccc(C(F)(F)F)cc2)c(Cl)c1O	NCI-H1299	cell growth or viability, MTT	30 µM, 48 h	viability	89%
COc1ccc(-c2ccc(-c3ccc(C(=N)N)nc3)s2)cc1	M14	cell growth or viability, SRB		GI50	1.8 µM
